Experimental data taken from ChEMBL document CHEMBL1125270, “Renin inhibitors containing esters at the P2-position. Oral activity in a derivative of methyl aminomalonate” (J Med Chem, 1991).

Key:
[1] = target: Renin (Macaca fascicularis); assay: Inhibition of monkey plasma renin
[2] = target: Chymotrypsinogen A (Bos taurus) (UniProt P00766); assay: % degradation to Chymotrypsinogen proteolysis at 30 mins.
Outline: (§1)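 Bovine chymotrypsin in buffered solution at pH 6.9, following a previously established method. Test compound was incubated with the enzyme, and the percent of compound degraded was read at 15 or 30 min.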

Cathepsin D [3] = target: T1, Cathepsin D (Bos taurus, UniProt P80209); assay: Inhibition of Bovine Cathepsin D.
T1 sequence (P80209 whole entry): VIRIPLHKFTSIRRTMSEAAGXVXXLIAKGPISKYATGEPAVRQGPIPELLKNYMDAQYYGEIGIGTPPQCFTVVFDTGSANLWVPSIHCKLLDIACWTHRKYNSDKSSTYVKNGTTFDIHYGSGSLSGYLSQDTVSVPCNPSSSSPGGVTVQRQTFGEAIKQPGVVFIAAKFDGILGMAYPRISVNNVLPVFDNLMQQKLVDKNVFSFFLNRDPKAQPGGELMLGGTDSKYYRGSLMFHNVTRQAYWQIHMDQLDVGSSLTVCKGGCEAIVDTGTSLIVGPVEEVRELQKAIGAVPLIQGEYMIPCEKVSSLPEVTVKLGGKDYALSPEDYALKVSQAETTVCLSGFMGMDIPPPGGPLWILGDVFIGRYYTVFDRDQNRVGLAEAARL
Outline: (§2)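 Bovine cathepsin D hydrolysing twice-crystallised bovine hemoglobin at pH 3.2 and 37 °C, run in duplicate. Net absorbance at 280 nm was read in acid-precipitated supernatants and compared with uninhibited controls. IC50 came from nonlinear regression over six inhibitor concentrations.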

Cathepsin D [4] = target: T1, Cathepsin D; assay: Inhibitory concentration on Bovine Cathepsin D
Outline: as §2

Monkey [5] = assay: Maximum fall in mean arterial blood pressure expressed in mmHg following a 30 mg/kg dose in monkeys.; format: functional, Cercopithecidae
Outline: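 Conscious monkeys were dosed orally by gavage at 30 mg/kg in water/dimethylacetamide/Tween 80 (62.5:7.5:30), 2 mL/kg. Two models were used: high-renin normotensive (sodium restriction plus furosemide) or renal hypertensive (renal artery clipping). Mean arterial pressure was followed for 3 h, and the maximum fall in mmHg was recorded. N is given per compound.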

Renin = target: T2, Renin (Homo sapiens, UniProt P00797); assay: Inhibitory concentration against human renin
T2 sequence (P00797 whole entry): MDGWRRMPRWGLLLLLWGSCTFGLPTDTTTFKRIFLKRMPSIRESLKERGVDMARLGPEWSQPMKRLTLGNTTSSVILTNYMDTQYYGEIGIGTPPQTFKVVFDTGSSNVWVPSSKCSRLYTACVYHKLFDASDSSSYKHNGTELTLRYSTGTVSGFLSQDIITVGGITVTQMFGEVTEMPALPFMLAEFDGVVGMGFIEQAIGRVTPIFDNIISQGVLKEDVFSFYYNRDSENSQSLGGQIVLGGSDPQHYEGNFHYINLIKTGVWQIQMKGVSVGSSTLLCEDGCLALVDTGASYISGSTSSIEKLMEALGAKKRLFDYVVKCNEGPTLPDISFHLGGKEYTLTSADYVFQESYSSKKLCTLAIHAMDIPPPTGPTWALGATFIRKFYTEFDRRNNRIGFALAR

Monkey [6] = assay: Maximum fall in mean arterial blood pressure expressed in mmHg following a 3 mg/kg intravenous dose in monkeys
[7] = target: Chymotrypsinogen A (Bos taurus) (UniProt P00766); assay: % degradation to Chymotrypsinogen proteolysis at 15 mins.
Outline: as §1

C=CCOC(=O)C(NC(=O)[C@H](Cc1ccccc1)NS(=O)(=O)N1CCOCC1)C(=O)N[C@@H](CC1CCCCC1)[C@@H](O)[C@H](O)CC(C)C (stereo partly drawn)
IC50 [1]: 0.95 nM | Degradation [2]: 65% | IC50 (Cathepsin D [3]): > 100 nM

COC(=O)C(NC(=O)[C@H](Cc1ccccc1)NS(=O)(=O)N1CCOCC1)C(=O)N[C@@H](CC1CCCCC1)C(=O)C(F)(F)C(=O)NCCN1CCOCC1 (stereo partly drawn)
IC50 (Cathepsin D [4]): 515 nM | Blood pressure (Monkey [5]): 16 mmHg

COC(=O)C(NC(=O)[C@H](Cc1ccccc1)NS(=O)(=O)N1CCOCC1)C(=O)N[C@@H](CC(C)C)[C@@H](O)CC(=O)NCCN1CCOCC1 (stereo partly drawn)
IC50 (Cathepsin D [4]): > 1000 nM | IC50 (Renin): 130 nM

COC(=O)CCC(NC(=O)[C@H](Cc1ccccc1)NS(=O)(=O)N1CCOCC1)C(=O)N[C@@H](CC1CCCCC1)[C@@H](O)[C@H](O)CC(C)C (stereo partly drawn)
IC50 [1]: 1.4 nM | Blood pressure (Monkey [5]): 12 mmHg | IC50 (Cathepsin D [3]): 30 nM

COC(=O)C(NC(=O)[C@H](Cc1ccccc1)NS(=O)(=O)N1CCOCC1)C(=O)N[C@@H](CC1CCCCC1)[C@@H](O)[C@H](O)CC(C)C (stereo in doubt; 4B)
Blood pressure (Monkey [5]; 30 mg/kg): 14 mmHg | IC50 (Cathepsin D [3]): 77 nM

COC(=O)C(NC(=O)[C@H](Cc1ccccc1)NS(=O)(=O)N1CCOCC1)C(=O)N[C@@H](CC1CCCCC1)[C@@H](O)CC(=O)NCCN1CCOCC1 (stereo partly drawn)
Blood pressure (Monkey [6]): 16 mmHg | IC50 (Cathepsin D [4]): > 1000 nM

COc1ccc(C[C@H](NC(=O)CC(C)(C)N)C(=O)N[C@@H](Cc2c[nH]cn2)C(=O)N[C@@H](CC2CCCCC2)[C@@H](O)[C@@H](O)CC(C)C)cc1
Blood pressure (Monkey [5]): 8 mmHg | IC50 (Cathepsin D [3]): > 1000 nM

COC(=O)C(NC(=O)[C@H](Cc1ccccc1)NS(=O)(=O)N1CCOCC1)C(=O)N[C@@H](CC1CCCCC1)[C@@H](O)[C@H](O)CC(C)C (stereo in doubt; 4) [listing 1 of 2 here]
Blood pressure (Monkey [5]; 30 mg/kg): 22 mmHg | IC50 (Cathepsin D [3]): 36 nM

CC(C)C[C@@H](O)[C@H](O)[C@H](CC1CCCCC1)NC(=O)C(NC(=O)[C@H](Cc1ccccc1)NS(=O)(=O)N1CCOCC1)C(=O)O (stereo partly drawn)
IC50 [1]: 27 nM | IC50 (Cathepsin D [3]): 310 nM

CCCCNC(=O)[C@@H](C[C@H](O)[C@H](CC1CCCCC1)NC(=O)[C@H](Cc1c[nH]cn1)NC(=O)[C@H](Cc1ccccc1)CS(=O)(=O)C(C)(C)C)C(C)C
IC50 (Cathepsin D [4]): 1300 nM | Blood pressure (Monkey [5]): 16 mmHg

COC(=O)CC(NC(=O)[C@H](Cc1ccccc1)NS(=O)(=O)N1CCOCC1)C(=O)N[C@@H](CC1CCCCC1)[C@@H](O)[C@H](O)CC(C)C (stereo partly drawn)
IC50 [1]: 0.18 nM | Blood pressure (Monkey [5]): 3 mmHg | IC50 (Cathepsin D [3]): 27 nM

CC(C)C[C@@H](O)[C@H](O)[C@H](CC1CCCCC1)NC(=O)C(NC(=O)[C@H](Cc1ccccc1)NS(=O)(=O)N1CCOCC1)C(=O)OC(C)C (stereo partly drawn)
IC50 [1]: 0.68 nM | Degradation [2]: 70% | Blood pressure (Monkey [5]): 16 mmHg | IC50 (Cathepsin D [3]): 43 nM

CCCCCCOC(=O)C(NC(=O)[C@H](Cc1ccccc1)NS(=O)(=O)N1CCOCC1)C(=O)N[C@@H](CC1CCCCC1)[C@@H](O)[C@H](O)CC(C)C (stereo partly drawn)
IC50 [1]: 15 nM | Degradation [2]: 15% | IC50 (Cathepsin D [3]): 100 nM

COC(=O)C(NC(=O)[C@H](Cc1ccccc1)NS(=O)(=O)N1CCOCC1)C(=O)N[C@@H](CC1CCCCC1)[C@@H](O)[C@H](O)CC(C)C (stereo in doubt; 4A)
Blood pressure (Monkey [5]; 30 mg/kg): 18 mmHg | IC50 (Cathepsin D [3]): 46 nM

COC(=O)C(NC(=O)[C@H](Cc1ccccc1)NS(=O)(=O)N1CCOCC1)C(=O)N[C@@H](CC1CCCCC1)[C@@H](O)[C@H](O)CC(C)C (stereo in doubt; 4) [listing 2 of 2 here]
Degradation [2]: 100% | Degradation [7]: 89%

CSC[C@H](NC(=O)[C@H](Cc1ccccc1)NC(=O)N1CCOCC1)C(=O)N[C@@H](CC1CCCCC1)[C@@H](O)C(=O)OC(C)C
IC50 (Cathepsin D [4]): 24 nM | Blood pressure (Monkey [5]): 9 mmHg
